Compounds with a hit are over-represented: about 0.37% of the library has one in this group of screens.
FXIIa single = blocks human coagulation factor XIIa activity; P00748; purified human FXIIa, AMC substrate fluorescence, 2 h; 33,000 compounds, 0.2% hits; inhibition, % at 10 µM; in the data active means inhibition above about 30%;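 further: 0% = enzyme with vehicle only and 100% = no enzyme blank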
Yeast tox = Inhibitors of S. cerevisiae growth, toxicity; S. cerevisiae wild-type growth, A595 turbidity, 16 h; growth inhibition, % at 25 µM (by protocol); 30,000 compounds, 0.3% hits;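 active means mutant and wild-type yeast strains alike exhibit over 30% growth inhibition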;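 further: 0% = untreated cell controls and 100% = YPD media blanks without cells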
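system = S. cerevisiae wild-type or eIF2Bepsilon-R284H mutant strain | buffer or medium = YPD medium | dosing = one dose, 25 µM compound, 0.2% DMSO | schedule = 16 h at 30 °C | measured by = A595 turbidity | evaluation = growth inhibition (%) versus cell controls and blanks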
FXIa inh = blocks human coagulation factor XIa activity; P03951; purified human FXIa, fluorogenic AMC substrate cleavage; inhibition, % at 10 µM; 33,000 compounds, 0.3% hits;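 active means inhibition above 40% in the primary screen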;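 further: 0% = enzyme without compound and 100% = blank wells lacking enzyme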
Target sequence (P03951 19-387 limits assumed): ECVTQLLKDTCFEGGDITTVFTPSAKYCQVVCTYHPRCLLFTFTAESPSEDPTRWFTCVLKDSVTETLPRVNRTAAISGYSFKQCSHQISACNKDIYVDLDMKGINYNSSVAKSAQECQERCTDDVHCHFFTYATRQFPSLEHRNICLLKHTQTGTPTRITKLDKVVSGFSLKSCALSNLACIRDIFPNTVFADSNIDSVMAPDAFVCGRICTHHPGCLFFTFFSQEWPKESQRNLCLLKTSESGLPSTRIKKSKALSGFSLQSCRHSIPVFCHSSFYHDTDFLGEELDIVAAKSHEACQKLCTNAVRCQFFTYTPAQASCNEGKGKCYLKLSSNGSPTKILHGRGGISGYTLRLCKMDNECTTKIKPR
Target sequence (P03951 388-625 limits assumed): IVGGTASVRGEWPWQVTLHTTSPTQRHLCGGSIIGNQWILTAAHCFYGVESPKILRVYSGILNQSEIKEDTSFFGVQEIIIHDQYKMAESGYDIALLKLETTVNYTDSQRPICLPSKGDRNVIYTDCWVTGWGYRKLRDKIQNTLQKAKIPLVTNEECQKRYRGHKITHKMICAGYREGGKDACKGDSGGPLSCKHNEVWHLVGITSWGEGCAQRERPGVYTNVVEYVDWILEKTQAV
* marks the source's active call; other numbers are inactive results.

Cc1ccc(N(C)C(=O)N2CCN(S(=O)(=O)c3c(C)cc(C)cc3C)CC2)cc1 was read as FXIIa single -14, Yeast tox 10 and FXIa inh 15.
Cc1c(O)ccc(C(=O)CN2C(=O)c3ccccc3C2=O)c1O was read as FXIIa single 6 and FXIa inh 59*.
O=C1CC(N(C(=O)c2ccco2)c2cccc(Cl)c2)C(=O)N1c1cccc(Cl)c1 (stereo not given) was read as FXIIa single 7, Yeast tox 30 and FXIa inh 5.
Screening CCSc1nnc(NC(=O)c2ccccn2)s1 returned FXIIa single -11, Yeast tox 66* and FXIa inh 0.
For COC(=O)C(Cc1c[nH]c2ccccc12)NC(C)=O (stereo not given) the results were FXIIa single -17, Yeast tox -1 and FXIa inh 103*.
`CC1CCCN(Cc2cccc(Oc3ccccc3)c2)C1` (stereo not given) gave FXIIa single 8 and FXIa inh -3.
Screening CNC(=O)COC(=O)c1[nH]c(C)c(C(C)=O)c1C returned FXIIa single 6 and FXIa inh 46*.
Screening COC(=O)c1ccc(Oc2nc(Nc3ccc(C)c(C)c3)nc(N(C)C)n2)cc1 returned FXIIa single -8 and FXIa inh 21.
`COc1ccc(-n2cnnc2SCC(=O)Nc2nc(C)c(Cl)cc2Cl)cc1` gave FXIIa single 5 and FXIa inh 3.
O=C1c2cccc3cccc(c23)C(=O)N1c1ccncc1 was read as FXIIa single 5, Yeast tox 44* and FXIa inh 1.
Screening Cc1cc2oc(=O)c3c(c2cc1OC(=O)c1ccco1)CCCC3 returned Yeast tox -8.
`O=C(Nc1ccc(Cl)c(Cl)c1)C1CC(=O)N(c2ccc(Br)cc2)C1` (stereo not given) gave Yeast tox 79*.
For O=C1N=C(c2ccccc2)S/C1=C\c1cccs1 the results were FXIIa single 46*, Yeast tox 5 and FXIa inh 38.
For CCOC(=O)N1CCN(C(=O)CC(C(=O)N2CCc3ccccc32)n2ccnc2)CC1 (stereo not given) the results were Yeast tox 13.
Screening COC(=O)C(CC(=O)c1ccc(Br)cc1)n1ccnc1 (stereo not given) returned FXIIa single 4, Yeast tox 33* and FXIa inh 6.
`COCCNC(=O)COC(=O)c1[nH]c(C)c(C(C)=O)c1C` gave FXIIa single 14 and FXIa inh 0.
Screening O=C(NCC1c2ccccc2CCN1C(=O)CN1C(=O)c2ccccc2C1=O)C1CCCCC1 (stereo not given) returned FXIIa single 9, Yeast tox 20 and FXIa inh -4.
Screening COc1cc(-c2noc(CCCC(=O)NC3CCCCC3)n2)cc(OC)c1OC returned FXIIa single 6 and FXIa inh -6.
Screening COc1cccc(N2CCN(Cc3ccsc3)CC2)c1 returned FXIIa single -2, Yeast tox -7 and FXIa inh -3.
Cc1ccc(N2CC(C(=O)Nc3nccs3)CC2=O)cc1Cl (stereo not given) was read as FXIIa single 6, Yeast tox -2 and FXIa inh -10.
Screening COc1ccc(CC(=O)NCc2ccc3c(c2)OCO3)cc1 returned FXIIa single 7 and FXIa inh 53*.
For CCOC(=O)N1CCC(N2C(=O)c3ccccc3C2Nc2c(C)cccc2C)CC1 (stereo not given) the results were FXIIa single 10 and FXIa inh 5.
O=C(NCc1ccco1)c1ccccc1NS(=O)(=O)c1ccc(Br)s1 was read as FXIIa single 4 and FXIa inh -1.
`Cc1onc(-c2c(Cl)cccc2Cl)c1C(=O)n1nnc2ccccc21` gave FXIIa single 7 and FXIa inh 7.
Screening c1ccc(N(c2ccccc2)c2nc(N3CCCC3)nc(-n3ccnc3)n2)cc1 returned Yeast tox -10.
Screening O=C(Nc1ccc(OC(F)F)cc1)Nc1cccc(C(F)(F)F)c1 returned FXIIa single 6, Yeast tox -8 and FXIa inh 4.
For Cc1cc(/C=N/n2cnnc2)c(C)n1-c1ccc(OCc2ccc(Cl)cc2Cl)cc1 the results were FXIIa single 3, Yeast tox 62* and FXIa inh -7.
Clc1ccc2c(c1)C(N1CCNCC1)Cc1ccccc1S2 (stereo not given) was read as FXIIa single 4, Yeast tox 86* and FXIa inh -1.
For COc1ccccc1CC(=O)NCc1ccc2c(c1)OCO2 the results were Yeast tox 22.
`Cc1cc(=O)n(CNC(=O)c2ccccc2)c(=S)[nH]1` gave FXIIa single -12, Yeast tox 13 and FXIa inh 15.
`CN(C)/C=C(/C#N)C(=O)c1cccc(Oc2ccc(C(C)(C)C)cc2)c1` gave Yeast tox 1.
`CCn1c(=O)cc(SCC(=O)N2CCN(c3ccccc3F)CC2)c2ccccc21` gave FXIIa single 1 and FXIa inh 2.
`CCOC(=O)N1CCN(c2nc(N(c3ccccc3)c3ccccc3)nc(-n3ccnc3)n2)CC1` gave Yeast tox 48*.
For Cc1ccc(OCc2nnc(SCC(=O)NC3CCCCC3)n2C)cc1 the results were FXIIa single 19 and FXIa inh -8.
Screening Cc1oc(C(C)(C)C)cc1C(=O)Nc1cccc(C(=O)O)c1 returned FXIIa single 5, Yeast tox 24 and FXIa inh 6.
For COc1cc(/C=c2\sc3n(c2=O)C(c2ccccc2)C(c2ccccc2)=NN=3)ccc1O (stereo not given) the results were FXIIa single 5, Yeast tox -26 and FXIa inh -5.
For Cc1cccc(NC(=O)Cc2coc3ccc4ccccc4c23)n1 the results were FXIIa single 2, Yeast tox 3 and FXIa inh 9.
COc1cc(/C=C/C(=O)c2c(O)cc(C)oc2=O)cc(OC)c1O was read as FXIIa single -11, Yeast tox 12 and FXIa inh 22.
Cc1ccc2c(c1)cc(CN(Cc1cccnc1)C(=O)NCc1ccccc1)c1nnnn12 was read as FXIIa single 5, Yeast tox 13 and FXIa inh 9.
CC(=O)c1ccc(OC(=O)c2ccc(Br)o2)cc1 was read as FXIIa single 50* and FXIa inh 13.
Screening O=S(=O)(O/N=C1\CCCc2ccccc21)c1ccccc1 returned FXIIa single -5 and FXIa inh -2.
For Cc1ccc(N(C(=O)c2ccccn2)C2(C(=O)NC3CCCC3)CCCCC2)cc1 the results were FXIIa single 6 and FXIa inh 42*.
Screening CCN(CC)S(=O)(=O)c1ccc(NC(=O)CC(NC(C)=O)c2ccccc2)cc1 (stereo not given) returned FXIIa single 6 and FXIa inh 5.
Screening Cc1cccc(C)c1NC(=O)c1ccc(-n2cnnn2)cc1 returned Yeast tox -11.
`COc1cc(/C=c2\sc3n(c2=O)CCCN=3)ccc1O` gave FXIIa single 7 and FXIa inh 43*.
CC(O)CNC(=O)c1ccc(-c2nn(C)c(=O)c3ccccc23)cc1 (stereo not given) was read as FXIIa single 5 and FXIa inh -2.
`COc1ccc(C(=O)n2nc(-c3ccccc3)nc2N)cc1OC` gave FXIIa single 62*, Yeast tox -11 and FXIa inh 1.

High-throughput results (PubChem BioAssay)
